Laboratory results: ChEMBL document CHEMBL4177743, “α-Methylation enhances the potency of isoprenoid triazole bisphosphonates as geranylgeranyl diphosphate synthase inhibitors” (Bioorg Med Chem, 2018)
The source made the active and inactive calls. The calls are words filed in the database; no cut-off is given here.

Tests used:
[1] = molecular target: T1, Geranylgeranyl pyrophosphate synthase (Homo sapiens) (UniProt O95749); test: Inhibition of GGDPS in human […] cells assessed as decrease in Rab GTPase geranylgeranylation by measuring accumulation of intracellular lambda light chain after 48 hrs by ELISA; format: cell-based
T1 sequence (whole entry): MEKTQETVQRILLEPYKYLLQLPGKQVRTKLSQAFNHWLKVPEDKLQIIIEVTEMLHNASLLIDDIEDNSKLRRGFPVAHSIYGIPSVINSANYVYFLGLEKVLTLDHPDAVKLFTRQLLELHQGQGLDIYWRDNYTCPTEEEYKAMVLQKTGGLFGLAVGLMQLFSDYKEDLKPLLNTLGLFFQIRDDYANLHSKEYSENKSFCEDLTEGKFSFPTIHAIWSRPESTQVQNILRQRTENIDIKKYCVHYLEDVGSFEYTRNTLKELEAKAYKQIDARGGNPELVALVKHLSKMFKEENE
Procedure, shortened: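 RPMI-8226 myeloma cells were exposed for 48 h to a range of test concentrations, with lovastatin (10 μM) as positive control. Whole-cell lysates were made in RIPA buffer with protease and phosphatase inhibitors. Intracellular lambda light chain was quantified by human lambda ELISA and normalized to BCA total protein. Data are % of control, mean + SD, n=3; unpaired two-tailed t-test, p < 0.05.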

Homo sapiens = species: Homo sapiens; test: Selectivity ratio of IC50 for recombinant FDPS (unknown origin) to IC50 for recombinant GGDPS (unknown origin)
Procedure, shortened: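 Ratio of FDPS IC50 to GGDPS IC50. Both enzymes were recombinant: FDPS from an academic source, GGDPS commercial. Each IC50 came from duplicate wells at multiple concentrations in three independent experiments. Positive controls were zoledronic acid for FDPS and digeranyl bisphosphate for GGDPS.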

[2] = molecular target: T1, Geranylgeranyl pyrophosphate synthase (Homo sapiens); test: Inhibition of GGDPS in human […] cells assessed as increase in Rap1a level at 1 to 10 uM by Western blot analysis; format: cell-based
Procedure, shortened: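 RPMI-8226 cells were treated for 48 h with varying compound concentrations or lovastatin (10 μM). RIPA lysates containing protease and phosphatase inhibitors were protein-equalized by BCA, then run on SDS-PAGE and transferred to PVDF. Blots were probed with an antibody detecting only unmodified (non-geranylgeranylated) Rap1a, with β-tubulin as loading control, and developed by HRP secondary and ECL.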

[3] = molecular target: T1, Geranylgeranyl pyrophosphate synthase (Homo sapiens); settings: 50 to 1000 nM
[4] = molecular target: T1, Geranylgeranyl pyrophosphate synthase (Homo sapiens); settings: 50 to 1000 nM; remark: listed apart in the source
[5] = molecular target: T2, Farnesyl pyrophosphate synthase (Homo sapiens, UniProt P14324); test: Inhibition of recombinant FDPS (unknown origin) using GPP as substrate pretreated for 10 mins followed by substrate addition measured after 30 mins in presence of [14C]-IPP by liquid scintillation counting method
T2 sequence (P14324 whole entry): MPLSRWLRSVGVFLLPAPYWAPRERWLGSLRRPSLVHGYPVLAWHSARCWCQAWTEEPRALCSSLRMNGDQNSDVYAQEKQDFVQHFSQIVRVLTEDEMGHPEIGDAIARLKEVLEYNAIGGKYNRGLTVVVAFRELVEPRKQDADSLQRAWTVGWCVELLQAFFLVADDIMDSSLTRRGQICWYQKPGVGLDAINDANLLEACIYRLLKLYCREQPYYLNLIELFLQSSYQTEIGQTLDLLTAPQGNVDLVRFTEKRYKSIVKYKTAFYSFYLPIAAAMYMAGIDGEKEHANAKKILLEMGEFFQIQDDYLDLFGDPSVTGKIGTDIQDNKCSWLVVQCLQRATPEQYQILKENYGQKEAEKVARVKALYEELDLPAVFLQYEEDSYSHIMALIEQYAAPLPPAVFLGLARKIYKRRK
Procedure, shortened: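 Recombinant FDPS was a gift from an academic laboratory. Each compound was tested in duplicate at multiple concentrations across three independent experiments to obtain IC50, with zoledronic acid as positive control in every run.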

[6] = molecular target: T3, Geranylgeranyl pyrophosphate synthase (Homo sapiens, UniProt O95749); test: Inhibition of recombinant GGDPS (unknown origin) using FPP as substrate pretreated for 10 mins followed by substrate addition measured after 30 mins in presence of [14C]-IPP by liquid scintillation counting method
T3 sequence (O95749 whole entry): T1 sequence (whole entry)
Procedure, shortened: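 Commercial recombinant GGDPS was used, following a previously described protocol. Each compound was run in duplicate at several concentrations across three independent experiments, and IC50 was reported with digeranyl bisphosphate as the positive control in every run.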

Structure (SMILES) | MEC [1] [µM] | Ratio IC50 (Homo sapiens) | MEC [2] [µM] | inhibition [3] | inhibition [4] | IC50 [5] [µM] | IC50 [6] [nM]
CC(C)=CCC/C(C)=C/CCn1cc(CC(C)(P(=O)(O)O)P(=O)(O)O)nn1 [listing 1 of 2 here] | 0.02 | 345 | 0.02 |  |  |  | 
CC(C)=CCC/C(C)=C/CCn1cc(CC(C)(P(=O)(O)O)P(=O)(O)O)nn1 (mixture of isomers) [listing 1 of 2 here] | 0.03 | 241 | 0.03 |  |  |  | 
CC(C)=CCC/C(C)=C\CCn1cc(CC(C)(P(=O)(O)O)P(=O)(O)O)nn1 | 0.025 | 693 | 0.025 |  |  | 59.6 | 
CC(C)=CCC/C(C)=C/Cn1cc(CC(C)(P(=O)(O)O)P(=O)(O)O)nn1 | 5 | 3.5 | 5 |  |  | 71.4 | 20500
CC(C)=CCC/C(C)=C/CCn1cc(CC(C)(P(=O)(O)O)P(=O)(O)O)nn1 [listing 2 of 2 here] |  |  |  |  |  | 43.1 | 
CC(C)=CCC/C(C)=C/CCn1cc(CC(C)(P(=O)(O)O)P(=O)(O)O)nn1 (mixture of isomers) [listing 2 of 2 here] |  |  |  |  |  | 24.1 | 100

The remaining lines, values ahead:

MEC [1] [µM] | Ratio IC50 (Homo sapiens) | MEC [2] [µM] | inhibition [3] | inhibition [4] | IC50 [5] [µM] | IC50 [6] [nM] | Structure (SMILES)
 |  |  | Active | Active |  |  | CC(C)=CCCC(C)=CCn1cc(CC(P(=O)(O)O)P(=O)(O)O)nn1 (mixture of isomers)
0.1 | > 108 | 0.1 |  |  | > 100 | 920 | CC(C)=CCC/C(C)=C\Cn1cc(CC(C)(P(=O)(O)O)P(=O)(O)O)nn1
2.5 | 16 | 2.5 |  |  | 94.3 | 5850 | CCC(Cc1cn(CC=C(C)CCC=C(C)C)nn1)(P(=O)(O)O)P(=O)(O)O
0.1 | 49 | 0.1 |  |  | 62.2 | 1270 | CC(C)=CCCC(C)=CCn1cc(CC(C)(P(=O)(O)O)P(=O)(O)O)nn1 (mixture of isomers)
